Assay [1] concerns SA11 rotavirus. Nature of the assay: Rotavirus. It counts as cell-based, rotavirus SA11 (primate G3). Conditions: SA11, MOI of 2, 12 hr post infection. In a few lines: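 Confluent MA104 monolayers inoculated 1 hr, PBS-washed, then held in MEM with test compound (below 50 μM; below 20 μM for some) or 0.1% DMSO plus trypsin 1 μg/ml. At 12 hr, IFA: methanol fix (RT, 30 min), anti-VP6 mAb, FITC anti-mouse IgG. Western: lysates sonicated, 10% gel, anti-VP6 with β-actin loading control, chemiluminescent detection.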

Another assay relates to Huh-7 cells. The experiment in a line: Lipid droplet development in Huh-7 cells. Conditions: various concentrations. Format: cell-based, human. In a few lines: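 Spontaneous lipid droplet formation in confluent Huh-7 cells given various concentrations of test compound or 0.1% DMSO mock for 72 hr. Medium then replaced with NBD-cholesterol (1 μg/ml) medium for a further 12 hr. Cells fixed in 4% formaldehyde for 10 min, PBS-washed, and fluorescence viewed by microscopy. Untreated 1-day-old and 4-day-old cells served as references.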

Assay [2] relates to SA11 rotavirus. Nature of the assay: Pre-treatment of SA11 rotavirus with compound. Format: cell-based, rotavirus SA11 (primate G3). Conditions: pre-treatment with compound at 100 M (so in the source), 37 °C for 2 hrs.
In assay [3] the test system is SA11 rotavirus. The experiment in a line: Rotavirus. It counts as cell-based, rotavirus SA11 (primate G3). Conditions: MA104, in Primates, 24 h, read-out: ED50, rotavirus (SA11) replication, MA104 cells, TCID50 titers at 24 hr post infection, average of at least 3 independent tests.

With `CCC/C=C/C/C=C/C=C/C=N/N1CCCS1(=O)=O` [1ba, 2-[(2E,4E,7E)-Undeca-2,4,7-trienylideneamino]-1,1-dioxo-1-isothiazolidine], in the assay with SA11 rotavirus [1], the “anti-rotaviral effects by Western blot analysis and IFA” value (from here on “anti-rotaviral effects”) is on record as “confirmed”. Moreover, the “suppression of increase in lipid droplets” value (“suppression of increase” for short) in the assay on Huh-7 cells is recorded as “dose-dependent”.

Regarding `CCC/C=C/C/C=C/C=C/CNc1ccc(C(=O)O)cc1` [1e, 4-((2E,4E,7E)-Undeca-2,4,7-trienylamino)benzoic acid], in the assay on SA11 rotavirus [1], the “anti-rotaviral effects” value is given as “confirmed”. The “suppression of increase” value with Huh-7 cells is recorded as “dose-dependent”. In the assay with SA11 rotavirus [2], the “effect of pre-treatment of SA11 rotavirus on viral titer (virucidal effect)” value is “did not affect the viral titer”.

As to `C=C(C)[C@@H]1CC[C@]2(C(=O)O)CC[C@]3(C)[C@H](CC[C@@H]4[C@@]5(C)CC[C@H](O)C(C)(C)[C@@H]5CC[C@]43C)[C@@H]12` [Betulinic acid, betulinic acid], the EC50 in the assay with SA11 rotavirus [3] was 11.3 to 28.5 µM.

As to `C=C1C(=O)O[C@H](CCCCCCCC)[C@H]1C(=O)O` [C75], the EC50 in the assay with SA11 rotavirus [3] fell in the range of 11.3 to 28.5 µM.

`CCCCCCCCCCCCCCCCNc1ccc(C(=O)O)cc1` [PHB, hexadecylamino-p-amino benzoic acid]: the EC50 in the assay with SA11 rotavirus [3] lay in the range of 11.3 to 28.5 µM.

As for `CCC/C=C/C/C=C/C=C/C=N/NN=O` [Triacsin C], the “anti-rotaviral effects” value with SA11 rotavirus [1] is “confirmed”. The “suppression of increase” value with Huh-7 cells is “dose-dependent”. For the same compound, the “effect of pre-treatment of SA11 rotavirus on viral titer (virucidal effect)” value with SA11 rotavirus [2] is “did not affect the viral titer”.

(Values after PMC3312795 (European Journal of Medicinal Chemistry, 2012).)
